Measurements: ChEMBL document CHEMBL1123213, “Neuroleptic activity of chiral trans-hexahydro-gamma-carbolines” (J Med Chem, 1986)

How the values were obtained:
[1] = test system: Rattus norvegicus; assay: Compound was tested for the antagonistic activity against amphetamine-induced stereotypy in rats; (5 mg/kg administered ip 5 hr after the test compound).; assay type: functional
Method in brief: (§1)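 Rats housed singly in covered compartments, briefly acclimated, then dosed sc in groups of five at doses spaced 0.5 log unit (1, 3.2, 10, 32 mg/kg). d-Amphetamine sulfate 5 mg/kg ip given 1, 5 and 24 h later. Behaviour scored on a six-point scale 1 h after each challenge. ED50 by linear regression or by inspection; no fiducial limits.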

[2] = test system: Rattus norvegicus; assay: Antagonistic activity against amphetamine-induced stereotypy in rats; (5 mg/kg administered ip 1 hr after the test compound).; assay type: functional; method in brief: as §1
[3] = target: Dopamine receptor; assay: Inhibition of [3H]spiroperidol (0.5 nM) binding to dopamine receptor from rat striatal membrane.
[4] = test system: Rattus norvegicus; assay: Compound was tested for the antagonistic activity against amphetamine-induced stereotypy in rats; (5 mg/kg administered ip 24 hr after the test compound).; assay type: functional; method in brief: as §1
[5] = test system: Mus musculus; assay: Compound was tested for the anticholinergic activity against tetrabenazine-treated mice; activity expressed as the pupil size at the dose of 32 mg/kg sc; assay type: functional; conditions: route subcutaneous
[6] = test system: Rattus norvegicus; assay: Compound was tested for the antagonistic activity against amphetamine-induced stereotypy in rats; (5 mg/kg administered ip 24 hr after the test compound); assay type: functional; method in brief: as §1
[7] = test system: Rattus norvegicus; assay: Compound was tested for the antagonistic activity against amphetamine-induced stereotypy in rats; (5 mg/kg administered ip 5 hr after the test compound); assay type: functional; method in brief: as §1
[8] = test system: Dopamine receptor; assay: Compound was tested for inhibition of [3H]spiroperidol (0.5 nM) binding to dopamine receptor from rat striatal membrane; Insoluble
[9] = species: Rattus norvegicus; assay: Compound was tested for the antagonistic activity against amphetamine-induced stereotypy in rat.; assay type: functional; method in brief: as §1
[10] = test system: Rattus norvegicus; assay: Compound was tested for the antagonistic activity against amphetamine-induced stereotypy in rats; (5 mg/kg administered ip 5 after the test compound).; assay type: functional; method in brief: as §1
[11] = test system: Mus musculus; assay: Compound was tested for the anticholinergic activity against tetrabenazine-treated mice; activity expressed as the pupil size at the dose of 1 mg/kg sc; conditions: route subcutaneous
[12] = test system: Mus musculus; assay: Compound was tested for the anticholinergic activity against tetrabenazine-treated mice; activity expressed as the pupil size at the dose of 100 mg/kg sc; assay type: functional; conditions: route subcutaneous
Method in brief: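 Groups of five mice dosed sc with test compound, then 1 h later tetrabenazine 32 mg/kg ip. After 30 min, pupil size measured with a binocular microscope; reticle readings converted to mm. Reported as mean ± SD pupil size (mm). Vehicle-pretreated tetrabenazine control groups of five run alongside.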

[13] = test system: Mus musculus; assay: Compound was tested for the anticholinergic activity against tetrabenazine-treated mice; activity expressed as the pupil size at the dose of 10 mg/kg sc; assay type: functional; conditions: route subcutaneous
Method in brief: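 Mice in groups of five dosed sc, then given tetrabenazine 32 mg/kg ip 1 h later. Pupils measured 30 min afterward under a binocular microscope, with reticle readings converted to mm. Reported as mean ± SD pupil size. Vehicle-pretreated tetrabenazine groups served as controls.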

[14] = Rattus norvegicus, ip, 1 h, read-out: ED50
[15] = Rattus norvegicus, ip, 24 h, read-out: ED50
[16] = Rattus norvegicus, ip, 5 h, read-out: ED50

| Structure (SMILES) | ED50 [1] | ED50 [2, 14] | IC50 [3] | ED50 [4] | other results |
| --- | --- | --- | --- | --- | --- |
| OC(CCN1CC[C@H]2[C@H](C1)c1cc(F)ccc1N2c1ccc(F)cc1)(c1ccccc1)c1ccccc1 | > 10 mg/kg | > 10 mg/kg | 0.22 µM |  |  |
| O=C1CNC(=O)N1CCN1CCC2c3cc(F)ccc3N(c3ccc(F)cc3)C2C1 (configuration not stated) | 0.57 mg/kg | 0.57 mg/kg | 0.026 µM | > 32 mg/kg |  |
| O=C1CNC(=O)N1CCCN1CCC2c3cc(F)ccc3N(c3ccc(F)cc3)C2C1 (configuration not stated) | 0.05 mg/kg | 0.11 mg/kg | 0.014 µM | > 0.32 mg/kg |  |
| O=C(CCCN1CC[C@H]2[C@H](C1)c1cc(F)ccc1N2c1ccc(F)cc1)NC1CCCCC1 | 0.14 mg/kg | 0.45 mg/kg | 0.012 µM | 0.57 mg/kg | Pupil size [5]: 0.23 mm |
| Fc1ccc(N2c3ccc(F)cc3[C@H]3CNCC[C@@H]32)cc1 |  | 0.36 mg/kg | 0.0067 µM |  | ED50 [6, 15]: > 10 mg/kg; ED50 [7, 16]: 0.45 mg/kg |
| I.O=C(CCCN1CC[C@H]2[C@H](C1)c1cc(F)ccc1N2c1ccc(F)cc1)N(c1ccccc1)C1CCCCC1 | 1 mg/kg | > 32 mg/kg |  | < 32 mg/kg | IC50 [8]: Insoluble |
| Cl.O=C(Nc1ccccc1)OCCN1CC[C@H]2[C@H](C1)c1cc(F)ccc1N2c1ccc(F)cc1 | 0.45 mg/kg | 0.57 mg/kg | 0.045 µM | 2.3 mg/kg |  |
| Cl.Fc1ccc(N(c2ccc(F)cc2)C2CCNCC2)cc1 |  |  | > 1 µM |  |  |
| CN1CCC2C(C1)c1cc(F)ccc1N2c1ccc(F)cc1.Cl (configuration not stated) |  |  | 0.0075 µM |  | ED50 [9]: 0.3 mg/kg |
| Cl.O=C1CNC(=O)N1CCCCCCN1CC[C@@H]2c3cc(F)ccc3N(c3ccc(F)cc3)[C@H]2C1 | 0.02 mg/kg | 0.13 mg/kg | 0.014 µM | 0.07 mg/kg |  |
| Cl.O=C(NCCCCCCN1CCc2c(c3cc(F)ccc3n2-c2ccc(F)cc2)C1)c1ccccc1 |  |  | 0.0085 µM |  | ED50 [9]: > 10 mg/kg |
| Cl.O=C1CNC(=O)N1CCCCCCN1CCc2c(n(-c3ccc(F)cc3)c3ccc(F)cc23)C1 | 0.75 mg/kg | 1 mg/kg | 0.0058 µM | > 10 mg/kg |  |
| Cl.O=C(O)CCCN1CCC2C(C1)c1cc(F)ccc1N2c1ccc(F)cc1 (configuration not stated) |  |  | 0.14 µM |  | ED50 [9]: 0.36 mg/kg |
| Cl.O=C(NCCCCCCN1CCC2C(C1)c1cc(F)ccc1N2c1ccc(F)cc1)c1ccccc1 (configuration not stated) |  |  | 0.013 µM |  | ED50 [9]: 0.1 mg/kg |
| Cl.OC(CCCN1CCC(N(c2ccc(F)cc2)c2ccc(F)cc2)CC1)c1ccc(F)cc1 (configuration not stated) |  |  | 1 µM |  |  |
| CC(=O)NCCCCN1CCC2C(C1)c1cc(F)ccc1N2c1ccc(F)cc1.Cl (configuration not stated) |  |  | 0.013 µM |  | ED50 [9]: 0.006 mg/kg |
| Cl.O=C(CCCN1CCC(N(c2ccc(F)cc2)c2ccc(F)cc2)CC1)c1ccc(F)cc1 |  | > 32 mg/kg | 0.068 µM | > 32 mg/kg |  |
| Cl.O[C@H](CCCN1CCC2C(C1)c1cc(F)ccc1N2c1ccc(F)cc1)c1ccc(F)cc1 (some centres not stated) | 0.05 mg/kg | 0.21 mg/kg | 0.025 µM | 0.02 mg/kg |  |
| Cl.O=C(CCCN1CC[C@H]2[C@H](C1)c1cc(F)ccc1N2c1ccc(F)cc1)Nc1ccccc1 |  | 0.45 mg/kg | 0.019 µM | 1.8 mg/kg | ED50 [10]: 0.18 mg/kg; Pupil size [5]: 0.28 mm |
| Cl.O=C(O)CCCN1CCc2c(c3cc(F)ccc3n2-c2ccc(F)cc2)C1 |  |  | > 0.32 µM |  |  |

| Structure (SMILES) | ED50 [1] | ED50 [2, 14] | IC50 [3] | ED50 [4] | other results |
| --- | --- | --- | --- | --- | --- |
| Cl.O=C1CNC(=O)N1CCCCN1CC[C@@H]2c3cc(F)ccc3N(c3ccc(F)cc3)[C@H]2C1 | 0.018 mg/kg | 0.057 mg/kg | 0.012 µM | 0.18 mg/kg |  |
| Cl.O=C1CNC(=O)N1CCCCCCN1CCC2c3cc(F)ccc3N(c3ccc(F)cc3)C2C1 (configuration not stated) | 0.033 mg/kg | 0.18 mg/kg | 0.0094 µM | > 0.32 mg/kg |  |
| CC(=O)NCCCCN1CCc2c(c3cc(F)ccc3n2-c2ccc(F)cc2)C1.Cl |  |  | 0.054 µM |  | ED50 [9]: > 3.2 mg/kg |
| Cl.O=C1CNC(=O)N1CCCCCN1CC[C@@H]2c3cc(F)ccc3N(c3ccc(F)cc3)[C@H]2C1 | 0.02 mg/kg | 0.04 mg/kg | 0.006 µM | 0.05 mg/kg |  |
| CN1CCc2c(c3cc(F)ccc3n2-c2ccc(F)cc2)C1.Cl |  |  |  |  | ED50 [9]: > 1 mg/kg |
| Fc1ccc(N2c3ccc(F)cc3[C@@H]3CNCC[C@H]32)cc1 |  |  | 3.2 µM |  |  |
| O=C(NCCN1CC[C@H]2[C@H](C1)c1cc(F)ccc1N2c1ccc(F)cc1)C(CO)c1ccccc1 (some centres not stated) | 0.89 mg/kg | 2.8 mg/kg | 0.035 µM | 32 mg/kg | Pupil size [5]: 0.23 mm |
| Fc1ccc(N2c3ccc(F)cc3[C@H]3CN(CCn4c5ccccc5c5ccccc54)CC[C@@H]32)cc1 | > 32 mg/kg | > 32 mg/kg |  |  | IC50 [8]: Insoluble |
| Fc1ccc(-n2c3c(c4cc(F)ccc42)CNCC3)cc1 |  | > 10 mg/kg | 0.35 µM |  |  |
| O[C@H](CCCN1CC[C@H]2[C@H](C1)c1cc(F)ccc1N2c1ccc(F)cc1)c1ccc(F)cc1 (stereo in doubt; 2a) |  |  | 0.025 µM |  | ED50 [6]: 0.02 mg/kg; ED50 [2]: 0.21 mg/kg; ED50 [7]: 0.05 mg/kg |
| O[C@H](CCCN1CC[C@H]2[C@H](C1)c1cc(F)ccc1N2c1ccc(F)cc1)c1ccc(F)cc1 (stereo in doubt; 2b) |  |  | 0.35 µM |  | ED50 [6]: >10 mg/kg; ED50 [2]: >10 mg/kg; ED50 [7]: 5.7 mg/kg |
| O[C@H](CCCN1CC[C@@H]2[C@@H](C1)c1cc(F)ccc1N2c1ccc(F)cc1)c1ccc(F)cc1 (stereo in doubt; 2c) |  |  | 0.022 µM |  | ED50 [6]: 0.02 mg/kg; ED50 [2]: 0.05 mg/kg; ED50 [7]: 0.02 mg/kg |
| O[C@H](CCCN1CC[C@@H]2[C@@H](C1)c1cc(F)ccc1N2c1ccc(F)cc1)c1ccc(F)cc1 (stereo in doubt; 2d) |  |  | 1.8 µM |  | ED50 [6]: >10 mg/kg; ED50 [2]: >10 mg/kg; ED50 [7]: 18.1 mg/kg |
| CN1[C@@H]2CC[C@H]1C[C@@H](OC(=O)C(CO)c1ccccc1)C2.O=S(=O)(O)O (some centres not stated) [ATROPINE SULFATE] |  |  |  |  | Pupil size [11]: 1.98 mm |
| CN1CCN(C2=Nc3cc(Cl)ccc3Nc3ccccc32)CC1 [CLOZAPINE] |  |  |  |  | Pupil size [12]: 1.13 mm |
| CNCCCN1c2ccccc2CCc2ccccc21.Cl [DESIPRAMINE HYDROCHLORIDE] |  |  |  |  | Pupil size [13]: 0.66 mm |
| OC(CCCN1CCc2c(c3cc(F)ccc3n2-c2ccc(F)cc2)C1)c1ccc(F)cc1 (configuration not stated) [FLUTROLINE] |  | 1 mg/kg | 0.012 µM |  | ED50 [6, 15]: 2.2 mg/kg; ED50 [7, 16]: 0.15 mg/kg |
| O=C(CCCN1CCC(O)(c2ccc(Cl)cc2)CC1)c1ccc(F)cc1 [HALOPERIDOL] |  | 0.66 mg/kg |  |  | ED50 [6, 15]: > 10 mg/kg; ED50 [7, 16]: 0.75 mg/kg |
| OC1(c2ccc(Cl)c(C(F)(F)F)c2)CCN(CCCC(c2ccc(F)cc2)c2ccc(F)cc2)CC1 [PENFLURIDOL] |  | ~32 mg/kg | 0.062 µM |  | ED50 [6, 15]: 3.9 mg/kg; ED50 [7, 16]: 2.4 mg/kg |
